Measured values: ChEMBL document CHEMBL2029214, “Radiosynthesis and evaluation of an (18)F-labeled positron emission tomography (PET) radioligand for brain histamine subtype-3 receptors based on a nonimidazole 2-aminoethylbenzofuran chemotype” (J Med Chem, 2012)

Key:
Brain [1] = assay: Drug uptake in FVB mouse whole brain at 73+/-29 uCi, iv at 90 mins by PET imaging; type: ADME, organism-based; details: in vivo, 1.5 h
Method in brief: (§1)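 Dynamic microPET ran 120 min with frames of 20 s to 20 min, without attenuation or scatter correction. Decay-corrected whole-brain curves expressed as SUV = (%ID/cm3) × (g body weight).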

Brain [2] = assay: Drug uptake in FVB mouse whole brain at 73+/-29 uCi, iv administered 30 mins post-ciproxifan treatment measured at 4.5 mins by PET imaging; type: ADME, organism-based; details: in vivo, 0.075 h; method in brief: as §1
Brain [3] = assay: Drug uptake in FVB mouse whole brain at 73+/-29 uCi, iv administered 30 mins post-(R)-(4-fluorophenyl)(2-(2-(2-methylpyrrolidin-1-yl)ethyl)benzofuran-5-yl)methanone treatment measured at 90 mins by PET imaging; type: ADME, organism-based; details: in vivo, 1.5 h; method in brief: as §1
Brain [4] = assay: Drug uptake in FVB mouse whole brain at 73+/-29 uCi, iv administered 30 mins post-(R)-(2-(2-(2-methylpyrrolidin-1-yl)ethyl)benzofuran-5-yl)(4-nitrophenyl)methanone treatment measured at 90 mins by PET imaging; type: ADME, organism-based; details: in vivo, 1.5 h; method in brief: as §1
Hippocampus [5] = assay: Drug uptake in rhesus monkey hippocampus at 3.91+/-0.46 mCi, iv by PET imaging; type: ADME, organism-based, Macaca mulatta; details: in vivo
Method in brief: (§2)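 Male rhesus monkeys (7.3 ± 0.8 kg; n = 4 baseline), ketamine 10 mg/kg i.m. then 1.5% isoflurane in O2. […] [18F]ligand given i.v. Focus 220 microPET, 180 min (one scan 120 min), 45 frames 30 s–5 min, scatter/attenuation corrected, decay-corrected; template-normalized regions; uptake as SUV.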

[6] = Drug uptake in rhesus monkey thalamus at 3.91+/-0.46 mCi, iv by PET imaging; type: ADME, organism-based, Macaca mulatta; details: in vivo; method in brief: as §2
Striatum [7] = assay: Drug uptake in rhesus monkey striatum at 3.91+/-0.46 mCi, iv at 180 mins by PET imaging; type: ADME, organism-based, Macaca mulatta; details: in vivo, 3 h; method in brief: as §2
[8] = Drug uptake in rhesus monkey frontal cortex at 3.91+/-0.46 mCi, iv at 180 mins by PET imaging; type: ADME, organism-based, Macaca mulatta; details: in vivo, 3 h; method in brief: as §2
[9] = Drug uptake in rhesus monkey cerebellum at 3.91+/-0.46 mCi, iv at 180 mins by PET imaging; type: ADME, organism-based, Macaca mulatta; details: in vivo, 3 h
Hippocampus [10] = assay: Drug uptake in rhesus monkey hippocampus at 3.91+/-0.46 mCi, iv at 180 mins by PET imaging; type: ADME, organism-based, Macaca mulatta; details: in vivo, 3 h; method in brief: as §2
[11] = Drug uptake in rhesus monkey thalamus at 3.91+/-0.46 mCi, iv at 180 mins by PET imaging; type: ADME, organism-based, Macaca mulatta; details: in vivo, 3 h; method in brief: as §2
[12] = Drug uptake in rhesus monkey skull at 3.91+/-0.46 mCi, iv at 180 mins by PET imaging; type: ADME, organism-based, Macaca mulatta; details: in vivo, 3 h
Striatum [13] = assay: Drug uptake in rhesus monkey striatum at 3.91+/-0.46 mCi, iv administered 30 mins post-ciproxifan treatment measured at 180 mins by PET imaging; type: ADME, organism-based, Macaca mulatta; details: in vivo, 3 h; method in brief: as §2
[14] = Drug uptake in rhesus monkey frontal cortex at 3.91+/-0.46 mCi, iv administered 30 mins post-ciproxifan treatment measured at 180 mins by PET imaging; type: ADME, organism-based, Macaca mulatta; details: in vivo, 3 h; method in brief: as §2
[15] = Drug uptake in rhesus monkey cerebellum at 3.91+/-0.46 mCi, iv administered 30 mins post-ciproxifan treatment measured at 180 mins by PET imaging; type: ADME, organism-based, Macaca mulatta; details: in vivo, 3 h
Hippocampus [16] = assay: Drug uptake in rhesus monkey hippocampus at 3.91+/-0.46 mCi, iv administered 30 mins post-ciproxifan treatment measured at 180 mins by PET imaging; type: ADME, organism-based, Macaca mulatta; details: in vivo, 3 h; method in brief: as §2
[17] = Drug uptake in rhesus monkey thalamus at 3.91+/-0.46 mCi, iv administered 30 mins post-ciproxifan treatment measured at 180 mins by PET imaging; type: ADME, organism-based, Macaca mulatta; details: in vivo, 3 h; method in brief: as §2
Striatum [18] = assay: Drug uptake in rhesus monkey striatum at 3.91+/-0.46 mCi, iv administered 30 mins post-(R)-(4-fluorophenyl)(2-(2-(2-methylpyrrolidin-1-yl)ethyl)benzofuran-5-yl)methanone treatment measured up to 180 mins by PET imaging; type: ADME, organism-based, Macaca mulatta; details: in vivo; method in brief: as §2
[19] = Drug uptake in rhesus monkey frontal cortex at 3.91+/-0.46 mCi, iv administered 30 mins post-(R)-(4-fluorophenyl)(2-(2-(2-methylpyrrolidin-1-yl)ethyl)benzofuran-5-yl)methanone treatment measured up to 180 mins by PET imaging; type: ADME, organism-based, Macaca mulatta; details: in vivo
[20] = Drug uptake in rhesus monkey cerebellum at 3.91+/-0.46 mCi, iv administered 30 mins post-(R)-(4-fluorophenyl)(2-(2-(2-methylpyrrolidin-1-yl)ethyl)benzofuran-5-yl)methanone treatment measured up to 180 mins by PET imaging; type: ADME, organism-based, Macaca mulatta; details: in vivo
Hippocampus [21] = assay: Drug uptake in rhesus monkey hippocampus at 3.91+/-0.46 mCi, iv administered 30 mins post-(R)-(4-fluorophenyl)(2-(2-(2-methylpyrrolidin-1-yl)ethyl)benzofuran-5-yl)methanone treatment measured up to 180 mins by PET imaging; type: ADME, organism-based, Macaca mulatta; details: in vivo; method in brief: as §2
[22] = Drug uptake in rhesus monkey thalamus at 3.91+/-0.46 mCi, iv administered 30 mins post-(R)-(4-fluorophenyl)(2-(2-(2-methylpyrrolidin-1-yl)ethyl)benzofuran-5-yl)methanone treatment measured up to 180 mins by PET imaging; type: ADME, organism-based, Macaca mulatta; details: in vivo; method in brief: as §2
[23] = Drug uptake in rhesus monkey skull at 3.91+/-0.46 mCi, iv administered 30 mins post-(R)-(4-fluorophenyl)(2-(2-(2-methylpyrrolidin-1-yl)ethyl)benzofuran-5-yl)methanone treatment measured up to 180 mins by PET imaging; type: ADME, organism-based, Macaca mulatta; details: in vivo
[24] = Metabolic stability in monkey whole blood assessed as compound remaining after 2.5 hrs by radio-HPLC; type: ADME, tissue-based, Macaca mulatta; details: rhesus monkey, read-out: Stability
Method in brief: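 [18F]Radioligand was incubated in monkey whole blood at room temperature for 2.5 h in vitro, n = 6. Unchanged fraction was measured by radio-HPLC on reverse-phase C18 in a radial compression module, eluted at 2.0 mL/min with MeOH:H2O:Et3N (85:15:0.1).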

[25] = Metabolic stability in monkey plasma assessed as compound remaining after 2.5 hrs by radio-HPLC; type: ADME, cell-free, Macaca mulatta; details: rhesus monkey, read-out: Stability
Method in brief: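 Radioligand incubated in monkey plasma in vitro at room temperature for 2.5 h; percent unchanged by reverse-phase radio-HPLC (C18 radial compression, MeOH:H2O:Et3N 85:15:0.1, 2.0 mL/min); n = 6.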

Plasma [26] = assay: Drug metabolism in rhesus monkey plasma assessed as decrease in unchanged compound at 3.87 mCi, iv by radio-HPLC; type: ADME, organism-based, Macaca mulatta; details: in vivo
Plasma [27] = assay: Drug metabolism in rhesus monkey plasma assessed as decrease in unchanged compound at 3.87 mCi, iv administered 30 mins post-ciproxifan treatment by radio-HPLC; type: ADME, organism-based, Macaca mulatta; details: in vivo, 0.5 h
Plasma [28] = assay: Drug metabolism in rhesus monkey plasma assessed as decrease in unchanged compound at 3.87 mCi, iv administered 30 mins post-(R)-(4-fluorophenyl)(2-(2-(2-methylpyrrolidin-1-yl)ethyl)benzofuran-5-yl)methanone treatment by radio-HPLC; type: ADME, organism-based, Macaca mulatta; details: in vivo, 0.5 h
Plasma [29] = assay: Drug metabolism in rhesus monkey plasma assessed as radiometabolite formation at 3.87 mCi, iv by radio-HPLC; type: ADME, organism-based, Macaca mulatta; details: in vivo
Plasma [30] = assay: Drug metabolism in rhesus monkey plasma assessed as radiometabolite formation at 3.87 mCi, iv administered 30 mins post-ciproxifan treatment by radio-HPLC; type: ADME, organism-based, Macaca mulatta; details: in vivo, 0.5 h
Plasma [31] = assay: Drug metabolism in rhesus monkey plasma assessed as radiometabolite formation at 3.87 mCi, iv administered 30 mins post-(R)-(4-fluorophenyl)(2-(2-(2-methylpyrrolidin-1-yl)ethyl)benzofuran-5-yl)methanone treatment by radio-HPLC; type: ADME, organism-based, Macaca mulatta; details: in vivo, 0.5 h
[32] = Unbound fraction in rhesus monkey plasma at 3.91+/-0.46 mCi, iv by ultrafiltration; type: ADME, organism-based, Macaca mulatta
Method in brief: (§3)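 Arterial plasma from monkeys scanned at baseline or 30 min after unlabeled ligand (1.0 mg/kg i.v.) pretreatment; free fraction of [18F]ligand measured by ultrafiltration, each plasma sample in triplicate.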

[33] = Unbound fraction in rhesus monkey plasma at 3.91+/-0.46 mCi, iv administered 30 mins post-(R)-(4-fluorophenyl)(2-(2-(2-methylpyrrolidin-1-yl)ethyl)benzofuran-5-yl)methanone treatment by ultrafiltration; type: ADME, organism-based, Macaca mulatta; method in brief: as §3
Brain [34] = assay: Drug metabolism in rhesus monkey brain assessed as radiodefluorination at 3.91 mCi, iv by PET; details: in vivo

For C[C@@H]1CCCN1CCc1cc2cc(C(=O)c3ccc([18F])cc3)ccc2o1, the SUV (Brain [1]) was 2.3, the SUV (Brain [2]) was 1.98 and the SUV (Brain [3]) was less than 1.2. For the same molecule, the SUV (Brain [4]) was less than 1.2, the Drug uptake (Hippocampus [5]) was “Active” and the Drug uptake [6] was “Active”. The Drug uptake (Striatum [7]) was “Not Active”, the Drug uptake [8] was “Not Active” and the Drug uptake [9] was “Not Active”. For the same molecule, the Drug uptake (Hippocampus [10]) was “Not Active”, the Drug uptake [11] was “Not Active” and the Drug uptake [12] was “Not Active”. For the same molecule, the Drug uptake (Striatum [13]) was “Not Active”, the Drug uptake [14] was “Not Active” and the Drug uptake [15] was “Active”. The Drug uptake (Hippocampus [16]) was “Not Active”, the Drug uptake [17] was “Not Active” and the Drug uptake (Striatum [18]) was “Not Active”. For the same molecule, the Drug uptake [19] was “Not Active”, the Drug uptake [20] was “Not Active” and the Drug uptake (Hippocampus [21]) was “Not Active”. The Drug uptake [22] was “Not Active”, the Drug uptake [23] was “Not Active” and the remaining at 2.5 h [24] was 98.4%. For the same molecule, the remaining at 2.5 h [25] was 99.2%, the Drug metabolism (Plasma [26]) was “Active” and the Drug metabolism (Plasma [27]) was “Active”. For the same molecule, the Drug metabolism (Plasma [28]) was “Active”, the Drug metabolism (Plasma [29]) was “Active” and the Drug metabolism (Plasma [30]) was “Active”. For the same molecule, the Drug metabolism (Plasma [31]) was “Active”, the fraction unbound [32] was 0.0208 and the fraction unbound at 0.5 h [33] was 0.014. For the same molecule, the Drug metabolism (Brain [34]) was “Not Active”.
